From ChEMBL document CHEMBL5653624 (Biochem Pharmacol, 2016)
Calls of active or inactive are those of the source. The rule behind the calls is not given here.

Assays:
[1] = molecular target: Histone deacetylase 2 (Mus musculus) (UniProt P70288); assay: Effect on HDAC2 nuclear localization in LPS/IFNgamma-stimulated mouse RAW264.7 cells preincubated for 20 hrs followed by LPS/IFNgamma stimulation and measured after 1 hr by Western blot analysis; assay type: cell-based
Method in brief: (§1)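 RAW 264.7 cells treated for 20 h, then 1 h LPS/IFNγ, and fractionated into nuclear and cytosolic parts. Fractions immunoblotted, with PARP-1 and β-actin as internal controls. Densitometry with vehicle control set at 100%. Mean ± SD of 3–4 independent experiments.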

RAW264.7 [2] = assay: Antiinflammatory activity in mouse RAW264.7 cells assessed as down regulation of LPS/IFNgamma-induced IL-6 gene expression at 1 uM preincubated for 20 hrs followed by LPS/IFNgamma stimulation and measured after 4 hrs by RT-qPCR analysis; assay type: functional, cell-based; details: time 24.0 hrs
Method in brief: (§2)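 RAW 264.7 macrophages in DMEM/10% FBS received 1 μM RGFP966 for 20 h, with LPS/IFNγ for the last 4 h. Washed with cold DPBS, total RNA isolated, integrity checked by 28S/18S. RT-qPCR by comparative Ct (2−ΔΔCt), fold change versus LPS/IFNγ control. Mean ± SD of 3–5 independent experiments.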

RAW264.7 [3] = assay: Antiinflammatory activity in LPS/IFNgamma-stimulated mouse RAW264.7 cells assessed as effect on IkappaBalpha mRNA expression preincubated for 20 hrs followed by LPS/IFNgamma stimulation and measured after 4 hrs by RT-qPCR analysis; assay type: functional, cell-based; details: time 24.0 hrs
RAW264.7 [4] = assay: Antiinflammatory activity in LPS/IFNgamma-stimulated mouse RAW264.7 cells assessed as effect on HDAC1 mRNA expression preincubated for 20 hrs followed by LPS/IFNgamma stimulation and measured after 4 hrs by RT-qPCR analysis; assay type: functional, cell-based; details: time 24.0 hrs
[5] = Cytotoxicity against HBE cells assessed as reduction in cell viability at 2 uM measured after 20 hrs by MTS assay; assay type: toxicity, cell-based; details: human
Method in brief: (§3)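 MTS viability assay. RAW 264.7 cells seeded at 25,000 cells/cm2; HBE and hASM cells at 70% confluency and serum-starved for 24 h. Exposure for 20 h with LPS/IFNγ stimulation. MTS reagent added for 1 h at 37 °C in the dark, absorbance read at 490 nm. LPS/IFNγ-stimulated cells without inhibitor set at 100%.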

[6] = molecular target: T1, Histone deacetylase 3 (Mus musculus) (UniProt O88895); assay: Inhibition of HDAC3 in mouse RAW264.7 cells assessed as effect on LPS/IFNgamma-induced NF-kappaB p65 acetylation level preincubated for 20 hrs followed by LPS/IFNgamma stimulation and measured after 1 hr by Western blot analysis
T1 sequence (whole entry): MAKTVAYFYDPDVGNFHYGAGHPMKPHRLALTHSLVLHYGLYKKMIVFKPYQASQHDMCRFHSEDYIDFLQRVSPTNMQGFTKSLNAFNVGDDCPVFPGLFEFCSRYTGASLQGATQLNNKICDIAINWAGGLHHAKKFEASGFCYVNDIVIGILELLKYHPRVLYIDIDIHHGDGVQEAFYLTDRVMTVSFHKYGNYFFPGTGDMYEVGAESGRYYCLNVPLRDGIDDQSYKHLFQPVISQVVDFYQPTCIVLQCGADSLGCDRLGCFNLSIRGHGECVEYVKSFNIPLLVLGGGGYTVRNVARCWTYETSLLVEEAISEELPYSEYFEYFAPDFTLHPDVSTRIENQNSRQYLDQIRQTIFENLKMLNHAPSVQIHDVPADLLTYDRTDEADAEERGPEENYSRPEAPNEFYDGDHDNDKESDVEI

[7] = molecular target: T1, Histone deacetylase 3 (Mus musculus); assay: Inhibition of HDAC3 in mouse RAW-Blue cells assessed as effect on NF-kappaB p65 transcriptional activity measured after 16 hrs by SEAP reporter gene assay; assay type: cell-based
Method in brief: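 RAW-Blue cells (RAW 264.7-derived, stably expressing an NF-κB/AP-1-inducible secreted embryonic alkaline phosphatase) exposed to inhibitor for 20 h total, with 10 ng/ml LPS plus 10 ng/ml IFNγ added for the final 4 h. Supernatant mixed with QUANTI-Blue medium, 37 °C 1–2 h in the dark, absorbance 630 nm; reported as % of control.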

RAW264.7 [8] = assay: Cytotoxicity against mouse RAW264.7 cells assessed as reduction in cell viability at 1 uM measured after 20 hrs by MTS assay; assay type: toxicity, cell-based; details: raw264.7, 20 h; method in brief: as §3
RAW264.7 [9] = assay: Antiinflammatory activity in mouse RAW264.7 cells assessed as down regulation of LPS/IFNgamma-induced IL-1beta gene expression at 1 uM preincubated for 20 hrs followed by LPS/IFNgamma stimulation and measured after 4 hrs by RT-qPCR analysis; assay type: functional, cell-based; details: time 24.0 hrs; method in brief: as §2
Lung [10] = assay: Antiinflammatory activity in C57bl/6 mouse precision-cut lung slices assessed as upregulation of LPS/IFNgamma-induced IkappaBalpha gene expression at 1 to 10 uM preincubated for 20 hrs followed by LPS/IFNgamma stimulation and measured after 4 hrs by RT-qPCR analysis; assay type: functional, tissue-based; details: dose 1-10 µM, time 24.0 hrs
HASMC = assay: Antiinflammatory activity in HASMC cells assessed as effect on LPS/IFNgamma-induced IL-10 gene expression at 2 uM […] by RT-qPCR analysis; assay type: functional, cell-based; details: Homo sapiens
Method in brief: (§4)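 HBE cells (passage 73–103) or immortalized hASM cells (2–3 donors, passage 27–35), serum-starved. Then 2 μM RGFP966 for 20 h, with LPS/IFNγ for the last 4 h. Total RNA isolated; RT-qPCR by 2−ΔΔCt, fold change versus LPS/IFNγ control. Mean ± SD of 3–5 independent experiments.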

HBE [11] = assay: Antiinflammatory activity in HBE cells assessed as effect on LPS/IFNgamma-induced IL-10 gene expression at 2 uM […] by RT-qPCR analysis; assay type: functional, cell-based; details: Homo sapiens; method in brief: as §4
HBE [12] = assay: Antiinflammatory activity in HBE cells assessed as effect on LPS/IFNgamma-induced IL-12b gene expression at 2 uM […] by RT-qPCR analysis; assay type: functional, cell-based; details: Homo sapiens; method in brief: as §4
Lung [13] = assay: Antiinflammatory activity in C57bl/6 mouse precision-cut lung slices assessed as upregulation of LPS/IFNgamma-induced IL-10 gene expression at 1 to 10 uM preincubated for 20 hrs followed by LPS/IFNgamma stimulation and measured after 4 hrs by RT-qPCR analysis relative to control; assay type: functional; details: dose 1-10 µM; time 24 hrs
Method in brief: (§5)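 PCLS, 250 μm thick, cut from agarose-filled lungs of male C57bl/6 mice (24–28 g, 8–10 weeks). Three slices per well at 37 °C, 5% CO2. Slices received RGFP966 at 1 and 10 μM final for 20 h, with 10 ng/ml LPS and 10 ng/ml IFNγ stimulation. RNA isolated; RT-qPCR fold change versus LPS/IFNγ control by 2−ΔΔCt. Mean ± SD, n = 3–5.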

[14] = molecular target: T1, Histone deacetylase 3 (Mus musculus); assay: Effect on HDAC3 nuclear localization in LPS/IFNgamma-stimulated mouse RAW264.7 cells preincubated for 20 hrs followed by LPS/IFNgamma stimulation and measured after 1 hr by Western blot analysis; assay type: cell-based; method in brief: as §1
Lung [15] = assay: Antiinflammatory activity in C57bl/6 mouse precision-cut lung slices assessed as down regulation of LPS/IFNgamma-induced iNOS gene expression at 1 to 10 uM preincubated for 20 hrs followed by LPS/IFNgamma stimulation and measured after 4 hrs by RT-qPCR analysis; assay type: functional, tissue-based; details: dose 1-10 µM, time 24.0 hrs; method in brief: as §5

Chain of Histone deacetylase 2 (Mus musculus) (P70288 whole entry): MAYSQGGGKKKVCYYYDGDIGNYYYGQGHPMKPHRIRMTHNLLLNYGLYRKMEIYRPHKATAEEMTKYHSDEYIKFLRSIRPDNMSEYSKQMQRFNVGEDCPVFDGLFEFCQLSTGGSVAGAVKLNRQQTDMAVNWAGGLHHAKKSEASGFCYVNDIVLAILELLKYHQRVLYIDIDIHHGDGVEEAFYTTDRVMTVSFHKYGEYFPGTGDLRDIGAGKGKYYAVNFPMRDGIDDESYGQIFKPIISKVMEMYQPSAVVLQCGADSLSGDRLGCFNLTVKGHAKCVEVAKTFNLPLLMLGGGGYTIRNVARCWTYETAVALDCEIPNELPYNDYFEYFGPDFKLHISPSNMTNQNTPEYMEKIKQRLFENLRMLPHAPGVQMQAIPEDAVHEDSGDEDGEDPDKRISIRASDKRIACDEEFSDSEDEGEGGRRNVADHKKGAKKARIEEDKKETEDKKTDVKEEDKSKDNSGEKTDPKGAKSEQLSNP

Activity [1]: inactive
inhibition [6]: inactive
inhibition [7]: inactive
Activity [14]: inactive
Structure (SMILES): Nc1cc(F)ccc1NC(=O)/C=C/c1cnn(C/C=C/c2ccccc2)c1
Activity (RAW264.7 [2]): Active
Activity (RAW264.7 [3]): inactive
Activity (RAW264.7 [4]): inactive
Activity [5]: Non-Toxic
Activity (RAW264.7 [8]): Non-Toxic
Activity (RAW264.7 [9]): Active
Activity (Lung [10]): Active
Activity (HASMC): inactive
Activity (HBE [11]): inactive
Activity (HBE [12]): inactive
fold change (FC) (Lung [13]): 2
Activity (Lung [15]): Active
